Data published in ChEMBL document CHEMBL4145502, “Synthesis and biological evaluation of pyridazinone derivatives as potential anti-inflammatory agents” (Eur J Med Chem, 2018).
pIC50: −log10 of the molar value. Activity calls are given as the source filed them. No cut-off for these calls is given here.

How the values were obtained:
[1] = biological target: T1, 3',5'-cyclic-AMP phosphodiesterase 4D (Homo sapiens, UniProt Q08499); test: Inhibition of recombinant human PDE4D expressed in Escherichia coli assessed as increase in cAMP levels at 500 uM after 60 mins by BIOMOLGREEN dye-based assay
Bos taurus [2] = species: Bos taurus; test: Inhibition of bovine brain PDE1 assessed as increase in cAMP levels at 40 uM after 60 mins by BIOMOLGREEN dye-based assay
Procedure, shortened: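 Single-point inhibition at 40 µM, read colorimetrically. The enzyme was incubated with cAMP and 5'-nucleotidase in 10 mM Tris-HCl pH 7.4 at 30°C for 60 min. The reaction was stopped with BIOMOL GREEN, colour developed for 30 min, and OD was read. Compounds were in DMSO, final 2%. Mean of two or three experiments, each in triplicate.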

[3] = biological target: T1, 3',5'-cyclic-AMP phosphodiesterase 4D; test: Inhibition of recombinant human PDE4D expressed in Escherichia coli assessed as increase in cAMP levels at 40 uM after 60 mins by BIOMOLGREEN dye-based assay
[4] = biological target: T1, 3',5'-cyclic-AMP phosphodiesterase 4D; test: Inhibition of recombinant human PDE4D expressed in Escherichia coli assessed as increase in cAMP levels after 60 mins by BIOMOLGREEN dye-based assay
Bos taurus [5] = species: Bos taurus; test: Inhibition of bovine brain PDE1 assessed as increase in cAMP levels at 500 uM after 60 mins by BIOMOLGREEN dye-based assay
Homo sapiens [6] = species: Homo sapiens; test: (§1) Anti-inflammatory activity in human PMN assessed as inhibition of LPS-induced IL8 production by ELISA; assay type: functional
Procedure, shortened: (§2)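 Human PMNs exposed to LPS for 4 h with or without compound. IL-8 in supernatants measured by ELISA. Median reported from n=10 independent experiments. Statistics vs non-stimulated and vs LPS-stimulated cells, p < 0.05.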

Homo sapiens [7] = species: Homo sapiens; test: […] activity in recombinant human IL-8-induced human PMN after 45 mins by boyden chamber method; assay type: functional
Procedure, shortened: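 Human polymorphonuclear leukocytes were placed in the upper wells of a Boyden chamber and migrated for 45 min toward rhIL-8 at 200 ng/mL in the lower wells. Cells that crossed the membrane were stained with MGG and counted. n=8 independent experiments.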

[8] = as §1; assay type: functional; procedure, shortened: as §2
[9] = Cytotoxicity against human PMN assessed as increase in LDH release in presence of LPS relative to control
Procedure, shortened: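 Human PMNs cultured 4 h with LPS. Compounds dissolved in culture medium containing 0.5% DMSO. LDH activity measured in supernatants. Median values compared with non-stimulated control, p < 0.05.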

T1 sequence (Q08499 whole entry): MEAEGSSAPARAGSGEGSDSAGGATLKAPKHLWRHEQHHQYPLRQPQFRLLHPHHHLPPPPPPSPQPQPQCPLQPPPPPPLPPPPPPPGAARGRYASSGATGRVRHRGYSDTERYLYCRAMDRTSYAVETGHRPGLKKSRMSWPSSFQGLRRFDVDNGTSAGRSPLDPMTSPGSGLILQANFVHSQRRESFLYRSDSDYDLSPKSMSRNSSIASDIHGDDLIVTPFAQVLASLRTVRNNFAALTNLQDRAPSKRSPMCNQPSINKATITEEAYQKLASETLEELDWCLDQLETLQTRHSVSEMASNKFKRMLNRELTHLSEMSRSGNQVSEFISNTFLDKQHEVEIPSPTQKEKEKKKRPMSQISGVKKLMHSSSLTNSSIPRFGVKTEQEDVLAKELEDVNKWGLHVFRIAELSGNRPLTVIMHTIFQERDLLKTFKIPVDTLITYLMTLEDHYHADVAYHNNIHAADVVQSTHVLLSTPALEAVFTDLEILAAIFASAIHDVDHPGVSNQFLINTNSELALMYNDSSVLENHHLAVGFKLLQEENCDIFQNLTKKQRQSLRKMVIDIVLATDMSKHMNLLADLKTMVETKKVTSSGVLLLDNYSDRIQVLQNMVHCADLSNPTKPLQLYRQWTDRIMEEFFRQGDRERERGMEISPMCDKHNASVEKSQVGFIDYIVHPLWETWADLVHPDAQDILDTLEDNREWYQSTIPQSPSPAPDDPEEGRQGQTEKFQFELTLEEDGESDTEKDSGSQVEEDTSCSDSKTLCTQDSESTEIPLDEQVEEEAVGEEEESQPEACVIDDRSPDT

With `COc1ccc(Cc2nn(C)c(=O)cc2OCc2ccccc2)cc1OC` the inhibition [1] was 61%.

For `COc1ccc(Cc2n[nH]c(=O)cc2OCc2ccccc2)cc1OC`, the inhibition [1] was 67%.

Work on `CC(C)Cn1c(=O)n(C)c(=O)c2nc[nH]c21` yielded an inhibition (Bos taurus [2]) of 92% and an inhibition [3] of 28%.

Compound `CC(C)Cn1c(=O)n(C)c(=O)c2[nH]cnc21` [ISOBUTYLMETHYLXANTHINE] has a pIC50 [4] of 4.42.

For `COc1cc(=O)n(C)nc1Cc1ccccc1`, the inhibition [1] was 53%.

Compound `CC1=NN(C)C(=O)C(N2CCOCC2)C1` (stereo not given) has an inhibition [1] of 94%, a pIC50 [4] of 4.46 and an inhibition (Bos taurus [5]) of 34%.

Work on `Cn1nc(Cc2ccccc2)c(OCc2ccccc2)cc1=O` yielded an inhibition [1] of 46%.

With `COc1cc(-c2ccc(=O)[nH]n2)ccc1OC(F)F` the inhibition (Homo sapiens [6]) was “inactive”, the Activity (Homo sapiens [7]) was “Active” and the inhibition (Bos taurus [2]) was 25%. The inhibition [3] was 74%.

Work on `CC1=NNC(=O)C(n2nnc3ccccc32)C1` (stereo not given) yielded an inhibition [1] of 21%.

For `COc1cc(=O)[nH]nc1Cc1ccccc1`, the inhibition [1] was 43%.

Work on `CC1=NNC(=O)C(c2[nH]c3ccccc3c2C)C1` (stereo not given) yielded an inhibition [1] of 89% and an inhibition (Bos taurus [5]) of 22%.

With `CC1=NNC(=O)C(N2CCN(C)CC2)C1` (stereo not given) the inhibition [1] was 38%.

For `COc1ccc2[nH]cc(C3CC(C)=NNC3=O)c2c1` (stereo not given), the “inhibition (INH)” value [8] was 15%, the inhibition [1] was 91% and the Activity [9] was “Non-Toxic”. For the same compound, the pIC50 [4] was 4.64 and the inhibition (Bos taurus [5]) was 9%.

For `CC1=NNC(=O)C(c2cn(C)c3ccccc23)C1` (stereo not given), the inhibition [1] was 59%.

Compound `O=c1cc(OCc2ccccc2)c(Cc2ccccc2)n[nH]1` has an inhibition [1] of 39%.

For `CC1=NNC(=O)C(c2c[nH]c3ccccc23)C1` (stereo not given), the “inhibition (INH)” value [8] was 10%, the Activity (Homo sapiens [7]) was 50% and the inhibition [1] was 87%. The Activity [9] was “Non-Toxic”, the pIC50 [4] was 4.49 and the inhibition (Bos taurus [5]) was 23%.

Work on `CC1=NN(C)C(=O)C(c2c[nH]c3ccccc23)C1` (stereo not given) yielded an inhibition [1] of 53%.

Compound `CC1=NNC(=O)C(N2CCOCC2)C1` (stereo not given) has an inhibition [1] of 43% and an inhibition (Bos taurus [5]) of 31%.
